# From PubChem BioAssay AID704 (The Scripps Research Institute Molecular Screening Center, 2007)
# Out of some 97,000 compounds screened, about 770 (0.79%) were called active. This is one part of a sample in which actives are shown more often than they occur.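 The calls were made as follows: active = inhibition above the screen-wide mean plus 3 SD (cut at about 35% in these data); inactive = the rest.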
# Molecular target: Protein Rev (Human immunodeficiency virus type 1 group M subtype B (isolate WMJ22)) (UniProt P05866)
# Assay: HIV-1 Rev-RRE binding inhibitors, primary screen, biochemical, FRET, protein-RNA interaction (AID 704);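 also: 0% = median DMSO wells and 100% = median Neomycin B control wells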
# Conditions: Rev peptide-RRE RNA binding, at 8 µM, stronger effect = higher value
# How it was run: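 Material: labelled RRE RNA duplex and labelled Rev peptide / Buffer or medium: HEPES pH 7.5 salt buffer with EDTA / Compound dosing: single point, 8 µM final nominal compound concentration / Benchmarks: DMSO low control, neomycin B high control / Timing: 5 min preincubation and 15 min binding, 25 °C / Technique: FRET fluorescence readout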
# Chain of Protein Rev (Human immunodeficiency virus type 1 group M subtype B (isolate WMJ22)) (P05866 whole entry, looked up): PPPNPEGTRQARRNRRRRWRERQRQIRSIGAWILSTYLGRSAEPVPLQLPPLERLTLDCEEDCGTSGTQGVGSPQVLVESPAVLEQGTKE
row,SMILES,inhibition
1,CCC(C)n1c(-c2cc(OC)c(OC)c(OC)c2)nc2nc3ccccc3nc21 (centres undefined),2.36% (inactive)
2,Cc1cc2c(c(=O)n1Cc1ccco1)C(c1ccccc1)C(C#N)=C(N)O2 (centres undefined),7.8% (inactive)
3,CCN1CC=C2C(C#N)=C(N)C(C#N)(C#N)[C@H](c3ccoc3)[C@H]2C1,61.7% (active)
4,O=C(O)C1CCN(C(=O)OCc2ccccc2)CC1,2.49% (inactive)
5,CS(=O)(=O)N1CCN(c2cccc(Cl)n2)CC1,3.87% (inactive)
6,CCOc1cc(/C=C2/N=C(c3ccc(C(C)(C)C)cc3)OC2=O)cc(Cl)c1OS(C)(=O)=O,-2.97% (inactive)
7,CCOc1ccc(C(O)Cc2nc3ccccc3n2C)cc1 (centres undefined),-0.15% (inactive)
8,COc1cccc(C(=O)Nc2ccc(N3CCCC3)cc2)c1,9.26% (inactive)
9,CCOc1ccc(NC(=O)N(CC(C)C)CC(C)C)cc1,7.89% (inactive)
10,COc1ccc(CN(CC(=O)NC2CCCC2)C(=O)CCC(=O)Nc2cc(C)on2)cc1,-2.37% (inactive)
11,CCOC(=O)c1c(C)oc2cc(Br)c(OCC(N)=O)cc12,-5.76% (inactive)
12,CCOc1nnc(C)c2c(C)n(-c3cccc(Cl)c3)nc12,53.5% (active)
13,CCOCN(C(=O)Cn1c(C(C)O)nc2ccccc21)c1c(C)cccc1CC (centres undefined),2.37% (inactive)
14,COc1cc(/C=C(\C#N)c2nc3c(s2)CC(C)CC3)ccc1O (centres undefined),66% (active)
15,O=C(C1=C(O)C(=O)N(Cc2ccccc2)C1c1ccco1)c1ccco1 (centres undefined),0.29% (inactive)
16,O=C1CSC(c2ccccc2)N1c1nc(-c2ccc(Cl)cc2Cl)cs1 (centres undefined),11.2% (inactive)
17,CCOc1ccc(C(CCc2ccccc2)NC(=O)c2ccc(OC)c(OC)c2)cc1OCC (centres undefined),-1.68% (inactive)
18,COc1ccc(-c2cc(C3CCN(c4ncccc4[N+](=O)[O-])CC3)[nH]n2)cc1,15.1% (inactive)
19,Cc1ccc(-c2noc(CSc3nnc(-c4ccncc4)n3-c3ccc(F)cc3)n2)cc1,1.43% (inactive)
20,Cc1cc(=O)oc(C)c1C(=O)Nc1cnc2ccccc2c1,53% (active)
21,N#CCSc1nc2c(c(=O)n1Cc1ccccc1)C1(CCCC1)Cc1ccccc1-2,23.3% (inactive)
22,COc1ccc(C2C=C(c3ccc(Br)cc3)Nc3nc(NS(C)(=O)=O)nn32)cc1 (centres undefined),83.2% [fluorescence artefact?] (active)
23,CC1=NN(Cc2ccccc2)C(=O)/C1=C/c1ccc(N(C)C)cc1,13.1% (inactive)
24,C=C(Cl)COC(=O)C1C2C=CC(C2)C1C(=O)O (centres undefined),3.94% (inactive)
25,O=C(c1cc2c(s1)CCC2)N1CCN(c2ccccc2)CC1,-4.48% (inactive)
26,CCCCSc1[nH]c(=O)c(C(=O)OCC)cc1C#N,0.71% (inactive)
27,CCOC(=O)C1=C(C)NC2=C(C(=O)CC(C)(C)C2)C1c1ccsc1 (centres undefined),0.96% (inactive)
28,CCCCCCCCOC1OC(CO)C(O)C(O)C1NC(C)=O (centres undefined),-1.01% (inactive)
29,CCOC(=O)C1=C(C)Nc2sc(C(=O)c3ccc(Br)cc3)c(N)c2C1c1ccc(C(=O)OC)cc1 (centres undefined),7.08% (inactive)
